In ChEMBL document CHEMBL3244213, “Synthesis of angiotensin II antagonists by incorporating alpha-methylalanine or O-methylthreonine residues in angiotension II analogues” (J Med Chem, 1977):
The source made the active and inactive calls. The rule behind the calls is not given here. Non-standard residues stand in square brackets, D forms with d. Residues, ends and D or L forms follow the SMILES beside them. Sar = CNCC(=O)O

Key:
Rattus norvegicus [1] = assay: In vivo agonist activity at angiotensin 2 receptor in ganglion-blocked vagotomized rat assessed as rise in blood pressure at 125 ng/kg/min compound infused for 3 mins; assay type: functional
Oryctolagus cuniculus [2] = organism: Oryctolagus cuniculus; assay: Antagonist at angiotensin 2 receptor in rabbit aorta assessed as duration of action at 1 uM/L treated for 5 mins after angiotensin-2 challenge
Method in brief: (§1)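 Spirally cut rabbit aortic strips challenged with a standard 10^-9 M/L angiotensin II dose, then incubated with 10^-6 M/L analogue for 5 min; analogue washed out of the bath and angiotensin II response retested at 5, 30, 60, 120 and 180 min.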

Rattus norvegicus [3] = assay: In vivo agonist activity at angiotensin 2 receptor in ganglion-blocked vagotomized rat assessed as rise in blood pressure at 125 ng/kg/min compound infused for 30 mins; assay type: functional
Method in brief: (§2)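 Vagotomized, ganglion-blocked rats given analogue by infusion (standard rate 250 ng/kg/min, some at 125 ng/kg/min); initial blood pressure rise recorded in mmHg over the 30-min infusion period.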

[4] = Retardation factor of the compound using n-BuOH-pyridine-water at ratio of 65:35:65 as solvent system by thin layer chromatography; assay type: physicochemical; settings: buffer
Oryctolagus cuniculus [5] = organism: Oryctolagus cuniculus; assay: Agonist activity at angiotensin 2 receptor in rabbit aorta assessed as myotropic activity up to 1 uM/L relative to angiotensin-2; assay type: tissue-based
Method in brief: (§3)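 Spirally cut isolated rabbit aortic strips; contractile (myotropic) activity of each analogue tested up to a maximum dose level of 10^-6 M/L.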

[6] = Competitive antagonist at angiotensin 2 receptor in rabbit aorta assessed as rightward shift in angiotensin-2 dose response curve for myotropic activity; assay type: tissue-based, Oryctolagus cuniculus
Rattus norvegicus [7] = assay: In vivo agonist activity at angiotensin 2 receptor in ganglion-blocked vagotomized rat assessed as rise in blood pressure at 250 ng/kg/min compound infused for 30 mins; assay type: functional; method in brief: as §2
Rattus norvegicus [8] = assay: In vivo agonist activity at angiotensin 2 receptor in ganglion-blocked vagotomized rat assessed as rise in blood pressure at 250 ng/kg/min compound infused for 3 mins; assay type: functional
Oryctolagus cuniculus [9] = organism: Oryctolagus cuniculus; assay: Non-competitive antagonist at angiotensin 2 receptor in rabbit aorta assessed as inhibition of angiotensin-2 induced myotropic activity at > 1 uM/L; assay type: tissue-based
Rattus norvegicus [10] = assay: In vivo agonist activity at angiotensin 2 receptor in ganglion-blocked vagotomized rat assessed as rise in blood pressure at 250 ng/kg/min compound infused for 10 mins; assay type: functional
Rattus norvegicus [11] = assay: In vivo non-competitive antagonist activity at angiotensin 2 receptor in ganglion-blocked vagotomized rat assessed as angiotensin-2 dose ratio at 125 ng/kg/min administered as an infusion; assay type: functional
Method in brief: (§4)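 Vagotomized, ganglion-blocked rats infused with analogue at 125 or 250 ng/kg/min; antagonism of angiotensin II pressor response expressed as dose ratio.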

[12] = Retardation factor of the compound using n-BuOH-pyridine-water at ratio of 10:2:5 as solvent system by thin layer chromatography; assay type: physicochemical; settings: buffer
Rattus norvegicus [13] = assay: In vivo agonist activity at angiotensin 2 receptor in ganglion-blocked vagotomized rat assessed as rise in blood pressure at 125 ng/kg/min compound infused for 10 mins; assay type: functional
Rattus norvegicus [14] = assay: In vivo non-competitive antagonist activity at angiotensin 2 receptor in ganglion-blocked vagotomized rat assessed as angiotensin-2 dose ratio at 250 ng/kg/min administered as an infusion; assay type: functional; method in brief: as §4
[15] = Retardation factor of the compound using n-BuOH-pyridine-water at ratio of 65:35:35 as solvent system by thin layer chromatography; assay type: physicochemical; settings: buffer
Rattus norvegicus [16] = assay: In vivo agonist activity at angiotensin 2 receptor in ganglion-blocked vagotomized rat assessed as pressor activity administered as single bolus dose relative to angiotensin-2; assay type: functional
Method in brief: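 Vagotomized, ganglion-blocked rats; analogue given as a single injection and pressor response expressed as percent of angiotensin II ([Asp1,Ile5]angiotensin II = 100).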

[17] = Retardation factor of the compound using n-BuOH-AcOH-water at ratio of 4:1:5 as solvent system by thin layer chromatography; assay type: physicochemical; settings: buffer
[18] = Retardation factor of the compound using n-BuOH-AcOEt-AcOH-water at ratio of 1:1:1:1 as solvent system by thin layer chromatography; assay type: physicochemical; settings: buffer
[19] = Retardation factor of the compound using n-BuOH-AcOH-water-pyridine at ratio of 30:6:24:20 as solvent system by thin layer chromatography; assay type: physicochemical; settings: buffer
[20] = Retardation factor of the compound using n-PrOH-water at ratio of 2:1 as solvent system by thin layer chromatography; assay type: physicochemical; settings: buffer
Felis catus [21] = organism: Felis catus; assay: Agonist activity at angiotensin 2 receptor in cat adrenal medulla assessed as secretory activity relative to angiotensin-2; assay type: tissue-based
Oryctolagus cuniculus [22] = organism: Oryctolagus cuniculus; assay: Agonist activity at angiotensin 2 receptor in rabbit aorta assessed as myotropic activity relative to angiotensin-2; assay type: tissue-based; method in brief: as §3
Felis catus [23] = organism: Felis catus; assay: Agonist activity at angiotensin 2 receptor in cat adrenal cortex assessed as secretory activity relative to angiotensin-2; assay type: tissue-based
[24] = Retardation factor of the compound using n-BuOH-AcOH-water at ratio of 4:1:1 as solvent system by thin layer chromatography; assay type: physicochemical; settings: buffer
Oryctolagus cuniculus [25] = organism: Oryctolagus cuniculus; assay: Reversal antagonistic activity at angiotensin 2 receptor in rabbit aorta assessed as inhibition of angiotensin-2 induced myotropic activity at 1 uM/L measured at 1 hr following drug wash-out; assay type: tissue-based; method in brief: as §1

| TIME (Oryctolagus cuniculus [2]) [h] | Rf [4] | Rf [12] | Rf [15] | Rf [17] | Rf [19] | Structure (SMILES) | Activity (Rattus norvegicus [1]) [mmHg] | Activity (Rattus norvegicus [3]) [mmHg] | Activity (Oryctolagus cuniculus [5]) [%] | pA2 [6] | Activity (Rattus norvegicus [7]) [mmHg] | Activity (Rattus norvegicus [8]) [mmHg] | inhibition (Oryctolagus cuniculus [9]) | Activity (Rattus norvegicus [10]) [mmHg] | Ratio (Rattus norvegicus [11]) | Ratio (Rattus norvegicus [14]) | Activity (Rattus norvegicus [16]) [%] | further results |
| --- | --- | --- | --- | --- | --- | --- | --- | --- | --- | --- | --- | --- | --- | --- | --- | --- | --- | --- |
| 2 | 0.25 | 0.08 | 0.25 | 0.35 |  | CC[C@H](C)[C@H](NC(=O)[C@@H]1CCCN1C(=O)[C@H](Cc1c[nH]cn1)NC(=O)[C@@H](NC(=O)[C@H](Cc1ccc(O)cc1)NC(=O)[C@@H](NC(=O)[C@H](CCCN=C(N)N)NC(=O)CNC)C(C)C)[C@@H](C)OC)C(=O)O (H-[Sar]RVYT(Me)HPI-OH) | 11 | 19.8 | 0.1 | 9.5 | 18.5 | 19 | Active | 18.83 | 24.15 | 50 | 1.01 | Activity (Rattus norvegicus [13]): 16.82 mmHg |
| 3 |  | 0.24 | 0.43 | 0.46 | 0.63 | CC[C@H](C)[C@H](NC(=O)[C@H](Cc1ccc(O)cc1)NC(=O)[C@@H](NC(=O)CN(C)C(=O)CNC)C(C)C)C(=O)N[C@@H](Cc1c[nH]cn1)C(=O)N1CCC[C@H]1C(=O)N[C@H](C(=O)O)[C@@H](C)O (H-[Sar][Sar]VYIHPT-OH) |  |  | 0 | 8.78 | 11.66 | 3.16 | Active | 7 |  | 1.93 | 0 | Rf [18]: 0.75; Rf [20]: 0.76 |
| 2 |  |  |  |  |  | CC[C@H](C)[C@H](NC(=O)[C@H](Cc1ccc(O)cc1)NC(=O)[C@@H](NC(=O)[C@H](CCCN=C(N)N)NC(=O)CNC)C(C)C)C(=O)N[C@@H](Cc1c[nH]cn1)C(=O)N1CCC[C@H]1C(=O)N[C@H](C(=O)O)[C@@H](C)O (H-[Sar]RVYIHPT-OH) |  |  | 0.5 | 8.79 | 9.2 | 9.46 | Active | 9.66 |  | 26.91 | 0.6 | Activity (Felis catus [21]): 0.1%; Activity (Oryctolagus cuniculus [22]): 0.5%; Activity (Felis catus [23]): 1% |
| 2 |  |  | 0.18 | 0.28 | 0.47 | CNCC(=O)N[C@@H](CCCNC(=N)N)C(=O)N[C@H](C(=O)N[C@@H](Cc1ccc(O)cc1)C(=O)N[C@H](C(=O)N[C@@H](Cc1cnc[nH]1)C(=O)N1CCC[C@H]1C(=O)N[C@H](C(=O)O)[C@@H](C)OC)[C@@H](C)OC)C(C)C | 8.33 | 14.5 | 0 | 9.5 |  |  | Active |  | 32.73 |  | 0.46 | Activity (Rattus norvegicus [13]): 13 mmHg |
| 2 |  |  |  |  |  | CC[C@H](C)[C@H](NC(=O)[C@H](Cc1ccc(O)cc1)NC(=O)[C@@H](NC(=O)[C@H](CCCN=C(N)N)NC(=O)CNC)C(C)C)C(=O)N[C@@H](Cc1c[nH]cn1)C(=O)N1CCC[C@H]1C(=O)N[C@@H](C)C(=O)O |  |  | 0.5 | 8.61 | 17.44 | 15.11 | Active | 16.88 |  | 7.92 |  |  |
| 2 |  |  |  |  |  | CC[C@H](C)[C@H](NC(=O)[C@@H]1CCCN1C(=O)[C@H](Cc1c[nH]cn1)NC(=O)[C@@H](NC(=O)[C@H](Cc1ccc(O)cc1)NC(=O)[C@@H](NC(=O)[C@H](CCCN=C(N)N)NC(=O)CNC)C(C)C)[C@@H](C)CC)C(=O)O |  |  | 1 | 9.17 | 14.81 | 17.81 | Active | 18.27 |  | 27.79 | 1 |  |
| 2 | 0.22 |  | 0.26 | 0.46 | 0.62 | CC[C@H](C)[C@H](NC(=O)[C@H](Cc1ccc(O)cc1)NC(=O)[C@@H](NC(=O)[C@H](CCCNC(=N)N)NC(=O)CNC)C(C)C)C(=O)N[C@@H](Cc1cnc[nH]1)C(=O)N1CCC[C@H]1C(=O)NC(C)(C)C(=O)O |  |  | 0 | 8.7 | 16.6 | 11 | Active | 13.16 |  | 19.76 | 0.52 | Rf [24]: 0.5 |
| 1 | 0.43 | 0.26 | 0.41 | 0.47 | 0.64 | CC[C@H](C)[C@H](NC(=O)[C@H](Cc1ccc(O)cc1)NC(=O)[C@@H](NC(=O)[C@H](CCCNC(=N)N)NC(=O)C(C)(C)N)C(C)C)C(=O)N[C@@H](Cc1cnc[nH]1)C(=O)N1CCC[C@H]1C(=O)NC(C)(C)C(=O)O |  |  | 0 | 7.22 | 14.33 | 5.16 | Active | 8.5 |  | 3.4 | 0.24 | Rf [20]: 0.83; inhibition (Oryctolagus cuniculus [25]): Active |
| 2 |  |  |  |  |  | CC[C@H](C)[C@H](NC(=O)[C@H](Cc1ccc(O)cc1)NC(=O)[C@@H](NC(=O)[C@H](CCCNC(=N)N)NC(=O)CNC)C(C)C)C(=O)N[C@@H](Cc1cnc[nH]1)C(=O)N1CCC[C@H]1C(=O)N[C@H](C(=O)O)[C@@H](C)OC | 5.25 | 8.75 | 0.5 | 8.76 | 15.06 | 13.82 | Active | 15.88 | 11.65 | 62.52 | 0.48 |  |
